# Laboratory results taken from article PMC4278532 (Environmental Toxicology and Chemistry / Setac, 2014).
# Tests used:
# [1] = target: T1, human aryl hydrocarbon receptor (AhR) (Homo sapiens, UniProt P35869); assay: Yeast bioassay; format: cell-based; settings: for concentration at which the bioassay response showed signs of saturation: Figure 3
# Method in brief: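 Engineered S. cerevisiae YCM3 (W303a-derived) carries chromosomal full-length human AhR/ARNT under the galactose promoter and a 5×XRE-LacZ plasmid. Kept in glucose medium, diluted to A600 0.04 in 2% galactose medium, exposed 18 h at 30 °C (1% DMSO vehicle). ONPG assay pH 7.0, ~5 min, 37 °C, Na2CO3 stop. A405 normalized to A600, % of 1 µM β-naphthoflavone. Two-parameter fit; n = 4, ≥3 experiments.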
# AhR = settings: cited from earlier work
# YCM3 yeast cells = assay: Toxicity to the yeast cells; format: cell-based, Saccharomyces cerevisiae; settings: for concentrations toxic to the yeast cells: 18 h, precluded data collection; for toxicity to the yeast cells: compared with 2-MP, 3-MP, 4-MP, tested up to 100 µM
# [2] = target: T1, human aryl hydrocarbon receptor (AhR); settings: cited from earlier work
# T1 sequence (P35869 11-848): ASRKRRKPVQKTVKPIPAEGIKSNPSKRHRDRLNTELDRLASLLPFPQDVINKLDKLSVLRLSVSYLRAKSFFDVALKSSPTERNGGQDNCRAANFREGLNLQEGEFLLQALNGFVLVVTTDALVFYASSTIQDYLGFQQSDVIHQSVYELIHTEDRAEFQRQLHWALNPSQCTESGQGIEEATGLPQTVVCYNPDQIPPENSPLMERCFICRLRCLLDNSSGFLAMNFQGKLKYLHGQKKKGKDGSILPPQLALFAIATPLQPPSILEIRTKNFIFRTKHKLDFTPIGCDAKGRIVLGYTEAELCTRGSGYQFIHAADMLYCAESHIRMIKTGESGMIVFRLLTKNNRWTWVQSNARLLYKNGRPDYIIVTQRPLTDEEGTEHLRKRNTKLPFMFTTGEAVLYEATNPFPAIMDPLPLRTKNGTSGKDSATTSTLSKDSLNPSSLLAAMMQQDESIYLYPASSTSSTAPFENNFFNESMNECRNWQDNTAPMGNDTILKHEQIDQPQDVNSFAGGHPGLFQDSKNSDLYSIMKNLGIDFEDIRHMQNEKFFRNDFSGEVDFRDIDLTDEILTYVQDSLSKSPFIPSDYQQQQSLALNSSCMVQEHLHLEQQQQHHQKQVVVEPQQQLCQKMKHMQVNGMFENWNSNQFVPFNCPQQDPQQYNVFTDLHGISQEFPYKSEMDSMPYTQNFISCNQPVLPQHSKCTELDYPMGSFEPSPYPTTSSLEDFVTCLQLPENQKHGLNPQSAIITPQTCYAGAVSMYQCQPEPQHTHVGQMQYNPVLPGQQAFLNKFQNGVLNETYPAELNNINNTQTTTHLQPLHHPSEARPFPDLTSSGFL
# T1 sequence (P27540 whole entry partner): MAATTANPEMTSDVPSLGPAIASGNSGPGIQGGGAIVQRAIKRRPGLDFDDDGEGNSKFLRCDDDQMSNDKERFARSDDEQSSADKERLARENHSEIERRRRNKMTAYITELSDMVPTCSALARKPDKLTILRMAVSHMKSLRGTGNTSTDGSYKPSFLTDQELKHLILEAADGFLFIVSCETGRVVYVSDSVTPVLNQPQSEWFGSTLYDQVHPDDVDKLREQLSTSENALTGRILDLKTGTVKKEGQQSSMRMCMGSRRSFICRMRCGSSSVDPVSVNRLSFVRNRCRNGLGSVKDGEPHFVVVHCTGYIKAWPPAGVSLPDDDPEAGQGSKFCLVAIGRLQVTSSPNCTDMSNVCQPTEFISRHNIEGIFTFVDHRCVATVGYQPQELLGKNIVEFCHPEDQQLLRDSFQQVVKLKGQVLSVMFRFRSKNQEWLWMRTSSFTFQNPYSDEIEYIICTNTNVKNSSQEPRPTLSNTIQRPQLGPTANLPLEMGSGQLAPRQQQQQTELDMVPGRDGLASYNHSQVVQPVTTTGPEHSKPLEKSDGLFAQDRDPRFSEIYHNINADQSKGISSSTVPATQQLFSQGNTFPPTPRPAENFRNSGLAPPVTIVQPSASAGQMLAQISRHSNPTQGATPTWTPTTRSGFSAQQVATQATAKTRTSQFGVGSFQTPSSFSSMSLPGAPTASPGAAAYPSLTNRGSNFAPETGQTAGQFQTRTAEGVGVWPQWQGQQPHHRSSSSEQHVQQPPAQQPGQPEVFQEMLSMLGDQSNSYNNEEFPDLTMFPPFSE
concentration at which the bioassay response showed signs of saturation [1],SMILES,AhR activation in a rat liver system (AhR),concentrations toxic to the yeast cells (YCM3 yeast cells),further results
30 µM,"Cc1cccc2c1ccc1ccccc12 [1-MP, 1-methylphenanthrene]",stronger than 9-MP,,
,"Cc1ccc2c(ccc3ccccc32)c1 [2-MP, 2-methylphenanthrene]",stronger than 9-MP,above 50 µM,
,"Cc1ccc2ccc3ccc(C)cc3c2c1 [3,6-DMP, 3,6-dimethylphenanthrene]",,,signal in the bioassay relative to that produced by phenanthrene and the monomethylated derivatives [1]: approximately 50%
,"Cc1ccc2ccc3ccccc3c2c1 [3-MP, 3-methylphenanthrene]",stronger than 9-MP,above 50 µM,
,"Cc1cccc2ccc3ccccc3c12 [4-MP, 4-methylphenanthrene]",,above 50 µM,
100 µM,"c1ccc2c(c1)ccc1ccccc12 [Phenanthrene, phenanthrene, reference compound]",,,toxicity to the yeast cells (YCM3 yeast cells): less toxic to the yeast cells
,c1ccc2c(c1)cc1ccc3cccc4ccc2c1c34 [benzo[a]pyrene],,,activity in this yeast bioassay [2]: very potent activator
,"O=c1cc(-c2ccccc2)oc2ccc3ccccc3c12 [β-NF, β-naphthoflavone]",,,AhR agonism ([2]; positive control): strong agonist

SMILES,concentration at which the bioassay response showed signs of saturation [1],AhR activation in a rat liver system (AhR),concentrations toxic to the yeast cells (YCM3 yeast cells),further results
"Cc1cc2ccccc2c2ccccc12 [9-MP, 9-methylphenanthrene]",100 µM,,,toxicity to the yeast cells (YCM3 yeast cells): less toxic to the yeast cells
